Reference: ChEMBL document CHEMBL1123190, “Synthesis and biological evaluation of cyclic analogues of 1-carnitine as potential agents in the treatment of myocardial ischemia” (J Med Chem, 1986)
Where “and” joins values, the source holds several entries; their conditions need not be identical. Identical values can stand only once.

What was measured:
[1] = biological target: T1, Mitochondrial carnitine/acylcarnitine carrier protein (Rattus norvegicus) (UniProt P97521); assay: Affinity of compound towards the carnitine/acylcarnitine translocase was determined by monitoring the efflux of [14C]L-carnitine from isolated rat heart mitochondria
T1 sequence (whole entry): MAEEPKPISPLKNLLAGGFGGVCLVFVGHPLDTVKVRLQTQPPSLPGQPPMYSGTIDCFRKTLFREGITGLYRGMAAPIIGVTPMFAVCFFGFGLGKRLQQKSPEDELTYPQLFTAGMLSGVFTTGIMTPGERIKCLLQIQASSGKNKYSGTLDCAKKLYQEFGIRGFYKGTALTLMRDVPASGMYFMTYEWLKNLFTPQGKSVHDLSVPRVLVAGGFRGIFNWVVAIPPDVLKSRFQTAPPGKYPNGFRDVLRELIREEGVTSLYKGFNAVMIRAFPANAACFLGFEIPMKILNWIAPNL
Procedure, shortened: (§1)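 Isolated rat heart mitochondria (differential centrifugation) in 200 mM D-mannitol/50 mM Tris-HCl pH 7.4 with rotenone, oligomycin and antimycin A were loaded with l-carnitine plus [14C]-l-carnitine for 3 min at 28 °C, then washed. Compound at 3 or 50 mM, or water control, was added; efflux ran 1 min on ice and was quenched with mersalyl. Supernatant was scintillation-counted, and % efflux was calculated against control and total radioactivity. Mean of three.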

[2] = biological target: T1, Mitochondrial carnitine/acylcarnitine carrier protein (Rattus norvegicus); assay: Affinity of compound towards the carnitine/acylcarnitine translocase was determined by monitoring the efflux of [14C]L-carnitine from isolated rat heart mitochondria at 3 mM conc.; procedure, shortened: as §1

| Experimental DPM [1] | Experimental DPM [2] | Total DPM [2] | Trans [2] | Compound |
| --- | --- | --- | --- | --- |
| 3470 | – | – | – | CCCCCCCCCCCCCCCC(=O)OC(CN)CC(=O)O (stereo not given) |
| 5050 | – | – | – | O=C(O)[C@@H]1CCCN1 |
| 4220 | – | – | – | NCC(O)CC(=O)O (stereo not given) |
| – | 4930 | 12200 | 3.16% | C[N+]1(C)C[C@H](O)C[C@H]1C(=O)O |
| – | 3850 | 10900 | 0% | C[N+]1(C)CCCCC1C(=O)O (stereo not given) |
| – | 4170 | 10900 | 0% | C[N+](C)(C)[C@@H]1CCCC[C@H]1C(=O)O |
| – | 11800 | 12200 | 94.2% | C[N+](C)(C)CC(O)CC(=O)[O-] (stereo not given) |
| 5570 | – | 12200 | 3.17% | C[N+]1(C)CCC[C@H]1C(=O)[O-] |
| 4130 | – | – | – | O=C(O)C1CCCNC1 (stereo not given) |
| 5890 and 8870 | – | – | – | CCCCCCCCCCCCCCCC(=O)O[C@@H]1C[C@@H](C(=O)O)[N+](C)(C)C1 |
| 5350 | – | – | – | O=C(O)[C@@H]1C[C@@H](O)CN1 |
| – | 4030 | 10900 | 0% | C[N+]1(C)CCCC(C(=O)O)C1 (stereo not given) |
| 4280 | – | – | – | O=C(O)C1CCCCN1 (stereo not given) |
